# Results: ChEMBL document CHEMBL2331364, “A synthetic dolastatin 10 analogue suppresses microtubule dynamics, inhibits cell proliferation, and induces apoptotic cell death” (J Med Chem, 2013)
# The source made the active and inactive calls. No cut-off for these calls is given here.
# Key:
# HeLa [1] = experiment: Induction of apoptosis in human HeLa cells assessed as caspase-3 dependent PARP cleavage at 30 nM after 24 hrs by Western blot analysis; assay type: functional, cell-based
# Procedure, shortened: (§1)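 HeLa cells were treated with vehicle or 30 nM for 24 h and washed twice in PBS. Lysates were Western blotted with antibodies to JNK1, phospho-JNK, procaspase-3 and PARP.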
# HeLa [2] = experiment: Induction of apoptosis in human HeLa cells assessed as procaspase-3 activation at 30 nM after 24 hrs by Western blot analysis; assay type: functional, cell-based; procedure, shortened: as §1
# HeLa [3] = experiment: Induction of apoptosis in human HeLa cells assessed as apoptotic cells at 35 nM after 24 hrs by annexin V-FITC/propidium iodide staining-based FACS analysis; assay type: functional
# Procedure, shortened: (§2)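 HeLa cells were exposed to 35 nM for 10 or 24 h, stained with annexin V and propidium iodide using a kit, and apoptotic cells were quantified by FACS. Nocodazole (700 nM) served as comparator.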
# HeLa [4] = experiment: Induction of apoptosis in human HeLa cells assessed as late apoptotic cells at 30 nM after 24 hrs by annexin V/propidium iodide staining-based FACS flow cytometry; assay type: functional, cell-based
# Procedure, shortened: (§3)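 HeLa cells were grown with vehicle (0.1% DMSO) or 7, 15 and 30 nM for 24 h and stained with an annexin V/propidium iodide kit. Stage was scored as annexin V-positive with weak PI (early/mid) or positive for both (late).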
# HeLa [5] = experiment: Induction of apoptosis in human HeLa cells assessed as apoptotic cells at 35 nM after 10 hrs by annexin V-FITC/propidium iodide staining-based FACS analysis; assay type: functional; procedure, shortened: as §2
# HeLa [6] = experiment: Induction of apoptosis in human HeLa cells assessed as early apoptotic cells at 7 to 15 nM after 24 hrs by annexin V/propidium iodide staining-based FACS flow cytometry; assay type: functional, cell-based; procedure, shortened: as §3
# HeLa [7] = experiment: Inhibition of microtubule-kinetochore tension in human HeLa cells assessed as Mad2 accumulation at kinetochoric region at 15 to 45 nM after 24 hrs by Hoechst 33258 dye-based Hec1 staining assay; assay type: cell-based
# HeLa [8] = experiment: Inhibition of microtubule-kinetochore attachment in human HeLa cells assessed as BubR1 accumulation at kinetochoric region at 15 to 45 nM after 24 hrs by Hoechst 33258 dye-based Hec1 staining assay; assay type: cell-based
# MCF7 [9] = experiment: Inhibition of microtubule (unknown origin) dynamics in GFP-tubulin transfected human MCF7 cells assessed as microtubule pause time at 15 nM by confocal laser scanning microscopy (reference value: 35 +/- 8 %); assay type: cell-based; set-up: scale not given: the % may be the effect or the level left
# Procedure, shortened: (§4)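 EGFP-tubulin-transfected MCF-7 cells grown in EMEM with 10% FBS at 37 °C in 5% CO2, exposed to 15 nM compound (DMSO vehicle) or vehicle. Individual microtubules were followed by time-lapse confocal laser scanning microscopy and life-history traces were recorded. Kinetic parameters were derived from these traces, 20 microtubules per condition. Significance was tested by one-way ANOVA.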
# MCF7 [10] = experiment: Inhibition of microtubule (unknown origin) dynamics in GFP-tubulin transfected human MCF7 cells assessed as microtubule shortening time at 15 nM by confocal laser scanning microscopy (reference value: 27 +/- 8 %); assay type: cell-based; set-up: scale not given: the % may be the effect or the level left; procedure, shortened: as §4
# MCF7 [11] = experiment: Induction of mitotic microtubule depolymerization in human MCF7 cells at 15 nM after 48 hrs by Hoechst 33258 dye-based fluorescence microscopy; assay type: cell-based
# HeLa [12] = experiment: Induction of interphase microtubule depolymerization in human HeLa cells at 30 nM after 24 hrs by Hoechst 33258 dye-based fluorescence microscopy; assay type: cell-based
# HeLa [13] = experiment: Antimitotic activity in human HeLa cells assessed as increase in phosphohistone H3 (Ser10) positive cell population at 7 nM after 24 hrs by fluorescence microscopic analysis (reference value: 3 +/- 0.3 %); assay type: functional
# HeLa [14] = experiment: Antimitotic activity in human HeLa cells assessed as increase in phosphohistone H3 (Ser10) positive cell population after 24 hrs by fluorescence microscopic analysis; assay type: functional, cell-based
# HeLa [15] = experiment: Inhibition of mitosis in human HeLa cells assessed as mitotic index ratio at 30 nM after 48 hrs by Hoechst 33258 DNA staining assay (reference value: 3); assay type: functional
# Procedure, shortened: (§5)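 HeLa cells were treated with vehicle or 7, 15 or 30 nM compound for 24 or 48 h. DNA was stained with Hoechst 33258, and mitotic cells were counted by fluorescence microscopy to give the mitotic index, compared against vehicle-treated cells.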
# HeLa [16] = experiment: Inhibition of mitosis in human HeLa cells assessed as mitotic index ratio at 7 nM after 24 hrs by Hoechst 33258 DNA staining assay (reference value: 3.2); assay type: functional; procedure, shortened: as §5
# HeLa [17] = experiment: Cell cycle arrest in human HeLa cells assessed as accumulation at G2/M phase at 45 nM after 24 hrs by propidium iodide staining-based flow cytometry (reference value: 4%); assay type: functional
# Homo sapiens [18] = species: Homo sapiens; experiment: Inhibition of microtubule (unknown origin) GTPase activity using GTP as substrate assessed as reduction of inorganic phosphate release at 20 uM incubated for 10 mins prior to substrate addition measured after 10 mins by ammonium molybdate malachite green assay relative to control
# Procedure, shortened: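 GTP (1 mM) was added and the mixture polymerized at 37 °C for 10 min. Reactions were stopped with perchloric acid, and released phosphate was measured by ammonium molybdate–malachite green.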
# Tubulin (Homo sapiens) = Tubulin (Homo sapiens) (UniProt P68371+Q9H4B7+P0DPH7+P68366+Q13509+Q71U36+P04350+Q3ZCM7+P07437+P68363+Q9BQE3+Q6PEY2+Q13885+Q9BVA1+Q9BUF5); experiment: Induction of tubulin (unknown origin) dimer aggregation at 10 uM after 20 mins by transmission electron microscopy; assay type: protein-complex assay
# Procedure, shortened: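 Goat brain tubulin (10 μM) was preincubated with 5 or 10 μM on ice for 20 min, then polymerized with 1 mM GTP at 37 °C in glutamate assembly buffer. Polymers were fixed in 0.5% glutaraldehyde, negatively stained with 2% uranyl acetate, and imaged by transmission EM.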
# Homo sapiens [19] = species: Homo sapiens; experiment: Inhibition of microtubule (unknown origin) assembly at 1 to 10 uM incubated for 15 mins prior to GTP addition measured for 30 mins by 90 degree light scattering-based fluorescence spectrophotometric method
# Procedure, shortened: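 MAP-rich tubulin (1 mg/mL) was preincubated with 1, 3, 5 or 10 μM in PEM buffer (25 mM Pipes pH 6.8, 3 mM MgCl2, 1 mM EGTA) for 15 min on ice. GTP (1 mM) was then added and assembly monitored by 90° light scattering at 400 nm for 30 min at 37 °C.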
# HeLa [20] = experiment: Cytotoxicity against human HeLa cells after 24 to 48 hrs by trypan blue assay; assay type: functional, cell-based
# Procedure, shortened: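 Cells were seeded at 1 × 10^5 cells/mL, grown 24 h at 37 °C in 5% CO2, then given vehicle (0.1% DMSO) or 1–80 nM for a further 24 or 48 h. Attached plus floating cells were counted after trypan blue staining. Percent inhibition was plotted against concentration to give IC50. Average of three independent experiments.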
# Tubulin (Capra hircus) [21] = experiment: Inhibition of goat brain microtubule GTPase activity using GTP as substrate assessed as reduction of inorganic phosphate release at 5 uM incubated for 10 mins prior to substrate addition measured after 10 mins by ammonium molybdate malachite green assay relative to control
# Tubulin (Capra hircus) [22] = experiment: Inhibition of goat brain microtubule GTPase activity using GTP as substrate assessed as reduction of inorganic phosphate release at 2 uM incubated for 10 mins prior to substrate addition measured after 10 mins by ammonium molybdate malachite green assay relative to control
structure (smiles),measurement,setting,value
CC[C@H](C)[C@@H]([C@@H](CC(=O)NC[C@H]1O[C@H](C(=O)NCCc2ccccc2)[C@@H](OC)[C@@H]1OC)OC)N(C)C(=O)[C@@H](NC(=O)[C@@H](NC)C(C)C)C(C)C,Activity,HeLa [1],Active
same,Activity,HeLa [2],Active
same,Activity,HeLa [3],65.3%
same,Activity,HeLa [4],Active
same,Activity,HeLa [5],22.4%
same,Activity,HeLa [6],Active
same,Activity,HeLa [7],Active
same,Activity,HeLa [8],Active
same,Activity,MCF7 [9],59%
same,Activity,MCF7 [10],19%
same,Activity,MCF7 [11],Active
same,Activity,HeLa [12],Active
same,Activity,HeLa [13],6.6%
same,Activity,HeLa [14],Dose-dependent effect
same,Ratio,HeLa [15],16
same,Ratio,HeLa [16],6
same,Activity,HeLa [17],17%
same,inhibition,Homo sapiens [18],54%
same,Activity,Tubulin (Homo sapiens),Active
same,inhibition,Homo sapiens [19],Active
same,IC50,HeLa [20],6.8 nM
same,inhibition,Tubulin (Capra hircus) [21],42%
same,inhibition,Tubulin (Capra hircus) [22],17%
